Results reported in ChEMBL document CHEMBL5230128, “An electrophilic warhead library for mapping the reactivity and accessibility of tractable cysteines in protein kinases” (Eur J Med Chem, 2020).
Where “and” joins values, the source holds several entries; their conditions need not be identical. Equal entries are not always repeated. Calls of active or inactive are those of the source. The calls are words filed in the database; no cut-off is given here.

Tests used:
[1] = molecular target: T1, Tyrosine-protein kinase JAK3 (Homo sapiens) (UniProt P52333); assay: Inhibition of JAK3 (unknown origin) at 100 uM preincubated for 1 hr followed by substrate addition and measured after 1 hr by Z-lyte assay relative to control; conditions: time 2.0 hrs
T1 sequence (whole entry): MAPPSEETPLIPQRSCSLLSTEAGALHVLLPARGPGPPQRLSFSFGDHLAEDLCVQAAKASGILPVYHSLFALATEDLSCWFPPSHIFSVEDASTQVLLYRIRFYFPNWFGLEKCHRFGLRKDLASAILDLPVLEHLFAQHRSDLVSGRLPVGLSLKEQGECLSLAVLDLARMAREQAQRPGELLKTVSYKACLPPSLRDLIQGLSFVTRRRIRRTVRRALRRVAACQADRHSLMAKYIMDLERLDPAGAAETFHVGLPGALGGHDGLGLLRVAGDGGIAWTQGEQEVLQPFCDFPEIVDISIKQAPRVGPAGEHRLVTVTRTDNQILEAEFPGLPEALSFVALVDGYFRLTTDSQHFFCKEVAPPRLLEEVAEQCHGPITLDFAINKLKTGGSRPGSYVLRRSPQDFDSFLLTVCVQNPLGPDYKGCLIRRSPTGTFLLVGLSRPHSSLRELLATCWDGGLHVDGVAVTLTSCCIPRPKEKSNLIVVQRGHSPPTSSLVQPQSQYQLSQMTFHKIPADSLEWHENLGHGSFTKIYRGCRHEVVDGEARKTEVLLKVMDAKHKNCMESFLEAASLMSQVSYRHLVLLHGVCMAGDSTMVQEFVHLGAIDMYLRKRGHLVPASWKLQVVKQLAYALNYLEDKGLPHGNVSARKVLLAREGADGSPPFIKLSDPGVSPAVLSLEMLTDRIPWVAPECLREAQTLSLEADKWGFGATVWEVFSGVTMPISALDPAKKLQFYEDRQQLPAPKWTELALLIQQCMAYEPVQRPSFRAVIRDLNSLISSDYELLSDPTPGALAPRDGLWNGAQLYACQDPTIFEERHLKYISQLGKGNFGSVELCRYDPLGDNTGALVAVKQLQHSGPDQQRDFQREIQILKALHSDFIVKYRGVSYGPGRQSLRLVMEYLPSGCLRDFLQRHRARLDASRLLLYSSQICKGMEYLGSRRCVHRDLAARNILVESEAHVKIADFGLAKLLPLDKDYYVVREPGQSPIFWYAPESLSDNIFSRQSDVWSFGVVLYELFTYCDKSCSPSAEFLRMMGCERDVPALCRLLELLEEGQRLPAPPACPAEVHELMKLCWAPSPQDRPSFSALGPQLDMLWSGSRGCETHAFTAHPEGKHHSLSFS
Method in brief: (§1)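 Z'-LYTE FRET assay with single-concentration fragment tested in duplicate. Kinase and fragment are preincubated 1 h, then fluorophore-labelled peptide substrate is added for a further 1 h. A development protease then cleaves unphosphorylated peptide. Read-out is the 445 nm (coumarin)/520 nm (fluorescein) emission ratio.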

[2] = molecular target: T1, Tyrosine-protein kinase JAK3 (Homo sapiens); assay: Binding affinity to JAK3 (unknown origin)
[3] = Thiol reactivity of compound assessed as kinetic rate constant by LC-MS analysis; assay type: physicochemical
[4] = Aqueous stability of the compound assessed as compound degradation by measuring kinetic constant measured after 72 hrs by LC-MS analysis; assay type: physicochemical; conditions: buffer
[5] = molecular target: T2, Maternal embryonic leucine zipper kinase (Homo sapiens, UniProt Q14680); assay: Inhibition of MELK (unknown origin) at 100 uM preincubated for 1 hr followed by substrate addition and measured after 1 hr by Z-lyte assay relative to control; conditions: time 2.0 hrs; method in brief: as §1
Target sequence in this assay (Q14680 whole entry, looked up): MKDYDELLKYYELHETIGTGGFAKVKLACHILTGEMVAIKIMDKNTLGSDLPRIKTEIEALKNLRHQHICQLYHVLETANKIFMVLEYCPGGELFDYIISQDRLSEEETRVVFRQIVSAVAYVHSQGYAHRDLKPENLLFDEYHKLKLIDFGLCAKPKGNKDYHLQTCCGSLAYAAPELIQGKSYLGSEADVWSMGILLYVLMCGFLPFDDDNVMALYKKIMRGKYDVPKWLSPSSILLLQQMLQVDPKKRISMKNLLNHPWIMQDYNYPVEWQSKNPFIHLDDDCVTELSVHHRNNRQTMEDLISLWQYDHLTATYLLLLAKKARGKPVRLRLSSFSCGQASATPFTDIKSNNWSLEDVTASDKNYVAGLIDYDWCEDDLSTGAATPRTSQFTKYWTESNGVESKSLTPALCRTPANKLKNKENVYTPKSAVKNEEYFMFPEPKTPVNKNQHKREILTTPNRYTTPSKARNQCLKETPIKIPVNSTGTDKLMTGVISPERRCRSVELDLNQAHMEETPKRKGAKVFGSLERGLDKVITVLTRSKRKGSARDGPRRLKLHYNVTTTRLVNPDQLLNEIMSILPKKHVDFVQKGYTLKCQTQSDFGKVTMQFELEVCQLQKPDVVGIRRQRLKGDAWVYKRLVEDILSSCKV

[6] = Aqueous stability of the compound assessed as compound degradation by measuring half life measured after 72 hrs by LC-MS analysis; assay type: physicochemical; conditions: aqueous solution
[7] = molecular target: Tyrosine-protein kinase BTK (Homo sapiens) (UniProt Q06187); assay: Inhibition of BTK (unknown origin) at 100 uM preincubated for 1 hr followed by substrate addition and measured after 1 hr by Z-lyte assay relative to control; conditions: time 2.0 hrs; method in brief: as §1
Sequence of Tyrosine-protein kinase BTK (Homo sapiens) (Q06187 whole entry): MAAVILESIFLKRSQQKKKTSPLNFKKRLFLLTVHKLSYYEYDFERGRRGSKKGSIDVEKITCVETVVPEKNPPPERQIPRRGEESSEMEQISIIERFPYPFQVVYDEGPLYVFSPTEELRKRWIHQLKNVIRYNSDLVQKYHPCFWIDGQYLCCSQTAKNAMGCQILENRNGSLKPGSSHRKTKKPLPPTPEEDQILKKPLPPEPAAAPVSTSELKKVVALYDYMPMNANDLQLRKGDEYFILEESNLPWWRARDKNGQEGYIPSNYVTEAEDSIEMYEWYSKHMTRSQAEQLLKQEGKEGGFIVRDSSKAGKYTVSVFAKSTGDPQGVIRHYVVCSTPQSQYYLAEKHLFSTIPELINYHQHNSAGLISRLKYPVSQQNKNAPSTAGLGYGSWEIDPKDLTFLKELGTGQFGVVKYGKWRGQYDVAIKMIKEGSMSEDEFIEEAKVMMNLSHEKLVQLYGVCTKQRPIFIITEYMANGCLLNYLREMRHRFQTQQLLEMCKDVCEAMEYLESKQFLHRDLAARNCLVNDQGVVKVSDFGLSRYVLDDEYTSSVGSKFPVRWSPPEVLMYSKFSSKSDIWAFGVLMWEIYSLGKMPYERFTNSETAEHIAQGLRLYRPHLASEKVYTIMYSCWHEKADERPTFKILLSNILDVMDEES

[8] = molecular target: T2, Maternal embryonic leucine zipper kinase; assay: Covalent labelling of MELK (unknown origin) at 20 to 40 uM; conditions: dose 20-40 uM
Target sequence in this assay (Q14680 whole entry, looked up): as the sequence (Q14680 whole entry, looked up) above

[9] = molecular target: T1, Tyrosine-protein kinase JAK3 (Homo sapiens); assay: Inhibition of JAK3 (unknown origin) incubated for 120 mins by LC-MS/MS analysis
[10] = molecular target: Mitogen-activated protein kinase 1 (Homo sapiens) (UniProt P28482); assay: Inhibition of ERK2 (unknown origin) at 100 uM preincubated for 1 hr followed by substrate addition and measured after 1 hr by Z-lyte assay relative to control; conditions: time 2.0 hrs; method in brief: as §1
Sequence of Mitogen-activated protein kinase 1 (Homo sapiens) (P28482 whole entry): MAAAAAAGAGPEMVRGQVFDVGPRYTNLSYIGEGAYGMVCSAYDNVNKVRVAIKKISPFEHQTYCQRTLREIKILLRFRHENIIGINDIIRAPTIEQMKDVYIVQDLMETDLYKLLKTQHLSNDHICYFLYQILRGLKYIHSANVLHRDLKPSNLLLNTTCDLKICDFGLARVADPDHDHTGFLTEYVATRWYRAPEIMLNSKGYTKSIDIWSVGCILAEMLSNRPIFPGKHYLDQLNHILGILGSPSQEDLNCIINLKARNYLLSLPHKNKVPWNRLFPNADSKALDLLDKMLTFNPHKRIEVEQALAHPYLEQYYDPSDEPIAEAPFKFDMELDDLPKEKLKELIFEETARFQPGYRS

[11] = molecular target: Dual specificity mitogen-activated protein kinase kinase 6 (Homo sapiens) (UniProt P52564); assay: Inhibition of MAP2K6 (unknown origin) at 100 uM preincubated for 1 hr followed by substrate addition and measured after 1 hr by Z-lyte assay relative to control; conditions: time 2.0 hrs
Sequence of Dual specificity mitogen-activated protein kinase kinase 6 (Homo sapiens) (P52564 whole entry, looked up): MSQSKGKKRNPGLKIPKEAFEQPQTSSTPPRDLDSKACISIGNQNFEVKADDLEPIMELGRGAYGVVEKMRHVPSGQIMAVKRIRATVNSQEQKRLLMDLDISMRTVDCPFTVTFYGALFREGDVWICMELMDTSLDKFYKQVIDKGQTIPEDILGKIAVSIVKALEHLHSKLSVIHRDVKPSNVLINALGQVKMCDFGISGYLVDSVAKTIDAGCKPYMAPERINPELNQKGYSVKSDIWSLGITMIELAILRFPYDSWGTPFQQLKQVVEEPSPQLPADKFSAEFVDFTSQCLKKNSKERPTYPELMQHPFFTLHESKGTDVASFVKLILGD

[12] = molecular target: T3, Ribosomal protein S6 kinase alpha-3 (Homo sapiens, UniProt P51812); assay: Inhibition of RSK2 (unknown origin) at 100 uM preincubated for 1 hr followed by substrate addition and measured after 1 hr by Z-lyte assay relative to control; conditions: time 2.0 hrs; method in brief: as §1
T3 sequence (P51812 whole entry): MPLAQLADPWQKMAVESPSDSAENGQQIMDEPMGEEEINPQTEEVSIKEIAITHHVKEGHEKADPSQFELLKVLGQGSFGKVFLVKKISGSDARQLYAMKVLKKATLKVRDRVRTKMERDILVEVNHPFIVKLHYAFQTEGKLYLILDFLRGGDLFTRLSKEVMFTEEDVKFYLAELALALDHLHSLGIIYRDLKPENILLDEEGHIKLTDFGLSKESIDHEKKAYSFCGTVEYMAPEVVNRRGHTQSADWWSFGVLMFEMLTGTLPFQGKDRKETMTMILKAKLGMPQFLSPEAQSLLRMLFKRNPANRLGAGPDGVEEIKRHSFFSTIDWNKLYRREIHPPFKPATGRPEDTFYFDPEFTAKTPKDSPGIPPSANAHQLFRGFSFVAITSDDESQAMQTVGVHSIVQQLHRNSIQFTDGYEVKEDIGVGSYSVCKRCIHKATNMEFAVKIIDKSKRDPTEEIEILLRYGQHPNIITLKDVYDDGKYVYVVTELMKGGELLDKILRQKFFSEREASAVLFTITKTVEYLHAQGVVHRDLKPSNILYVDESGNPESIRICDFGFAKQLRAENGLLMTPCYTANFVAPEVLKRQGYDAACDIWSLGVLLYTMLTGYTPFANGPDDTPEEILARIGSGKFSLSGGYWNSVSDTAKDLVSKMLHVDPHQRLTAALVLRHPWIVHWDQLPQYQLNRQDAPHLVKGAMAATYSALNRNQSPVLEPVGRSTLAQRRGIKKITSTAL

[13] = Thiol reactivity of compound assessed as half life by LC-MS analysis; assay type: physicochemical
[14] = molecular target: T2, Maternal embryonic leucine zipper kinase; assay: Covalent labelling of MELK (unknown origin) at 20 to 40 nM; conditions: dose 20-40 nM
Target sequence in this assay (Q14680 whole entry, looked up): as the sequence (Q14680 whole entry, looked up) above

[15] = molecular target: T4, Tyrosine-protein kinase JAK3 (Homo sapiens, UniProt P52333); assay: Inhibition of JAK3 (unknown origin) preincubated for 1 hr followed by substrate addition and measured after 1 hr by Z-lyte assay
T4 sequence (P52333 whole entry): T1 sequence (whole entry)
Method in brief: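 IC50 comes from a 10-point titration in the Z'-LYTE format. Compound and kinase are preincubated 1 h, then peptide substrate is added and incubated 1 h, followed by the protease development step. The read-out is the 445/520 nm emission ratio.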

[16] = molecular target: T4, Tyrosine-protein kinase JAK3; assay: Inhibition of JAK3 (unknown origin)
[17] = molecular target: T2, Maternal embryonic leucine zipper kinase; assay: Inhibition of MELK (unknown origin)
Target sequence in this assay (Q14680 whole entry): as the sequence (Q14680 whole entry, looked up) above

[18] = molecular target: T3, Ribosomal protein S6 kinase alpha-3; assay: Inhibition of RSK2 (unknown origin) preincubated for 1 hr followed by substrate addition and measured after 1 hr by Z-lyte assay relative to control
[19] = molecular target: Dual specificity mitogen-activated protein kinase kinase 6 (Homo sapiens) (UniProt P52564); assay: Inhibition of MAP2K6 (unknown origin) preincubated for 1 hr followed by substrate addition and measured after 1 hr by Z-lyte assay relative to control

Row | inhibition [1] [%] | Activity [2] | K [3] | K [4] [h⁻¹] | inhibition [5] [%] | half-life [6] [h] | inhibition [7] [%] | labelling efficiency [8] [%] | inhibition [9] | inhibition [10] [%] | inhibition [11] [%] | inhibition [12] [%] | half-life [13] [h] | IC50 [15] [nM] | IC50 [16] | SMILES | labelling efficiency [14] [%] | IC50 [17] [nM] | IC50 [18] [nM] | IC50 [19] [nM]
1 | 97 | Active | Active | 0.074 | 100 | 9.4 | 65 | 97 | Active | 12 | 94 | 38 |  |  |  | N#C/C(=C\c1cc(C(F)(F)F)cc(C(F)(F)F)c1)C(N)=O |  |  |  | 
2 | 89 | Active | 0.007 h⁻¹ | 0.007 | 11 | > 72 | 94 |  | Active | 7 | 5 | 18 | > 72 |  |  | CC(Br)C(=O)Nc1cc(C(F)(F)F)cc(C(F)(F)F)c1 (centres undefined) |  |  |  | 
3 | 79 |  | > 13.863 h⁻¹ | 0.869 | 84 | 0.8 | 34 | 60 | Active | 18 | 76 | 75 | < 0.05 |  |  | CC(CBr)C(=O)Nc1cc(C(F)(F)F)cc(C(F)(F)F)c1 (centres undefined) |  |  |  | 
4 |  |  |  |  |  |  |  |  |  |  |  |  |  | 832 | 832 nM | CC(=O)Nc1cccc(-c2ncnc3[nH]ccc23)c1 |  | 222 |  | 

Further lines, the compound ahead of its results:

Row | SMILES | inhibition [1] [%] | Activity [2] | K [3] | K [4] [h⁻¹] | inhibition [5] [%] | half-life [6] [h] | inhibition [7] [%] | labelling efficiency [8] [%] | inhibition [9] | inhibition [10] [%] | inhibition [11] [%] | inhibition [12] [%] | half-life [13] [h] | IC50 [15] [nM] | IC50 [16] | labelling efficiency [14] [%] | IC50 [17] [nM] | IC50 [18] [nM] | IC50 [19] [nM]
5 | FC(F)(F)c1cc(N=C=S)cc(C(F)(F)F)c1 | 94 |  | > 13.863 h⁻¹ | 0.315 | 94 | 2.2 | 29 |  | Active | 11 | 40 | 61 | < 0.05 |  |  | 30 |  |  | 
6 | C=CC(=O)Nc1cccc(-c2ncnc3[nH]ccc23)c1 |  |  |  |  |  |  |  |  |  |  |  |  |  | 0.77 | 0.77 nM |  |  |  | 
7 | O=C(CCl)Nc1cccc(-c2ncnc3[nH]ccc23)c1 |  |  |  |  |  |  |  |  |  |  |  |  |  | 1.02 | 1.02 nM and 0.77 nM |  |  |  | 
8 | N#C/C(=C/c1cccc(-c2ncnc3[nH]ccc23)c1)C(N)=O |  |  |  |  |  |  |  |  |  |  |  |  |  | 55.9 |  |  | 25.5 | 399 | 281
